Active and inactive are the calls of the source. No cut-off for these calls is given here.
Experiments:
[1] = test system: SH-SY5Y; assay: Neuroprotection against H2O2-induced cell death in human SH-SY5Y cells assessed as cell viability at 10 uM preincubated for 6 hrs followed by H2O2 addition and measured after 24 hrs by MTT assay relative to control; format: functional; conditions: read-out: Activity
Outline: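 SH-SY5Y cells pretreated with 1 at 1 or 10 μM, then exposed to 600 μM H₂O₂. Viability by MTT, expressed as % of control. DMSO below 0.1%. Mean ± S.E.M. of three independent experiments.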

[2] = test system: SH-SY5Y; assay: Cytotoxicity against non-stimulated human SH-SY5Y cells assessed as effect on LDH release measured after 6 hrs; format: cell-based
[3] = test system: SH-SY5Y; assay: Protection against H2O2-induced oxidative stress in human SH-SY5Y cells assessed as reduction in reactive oxygen species level preincubated for 6 hrs followed by H2O2 addition and measured after 24 hrs by DHE dye based inverted microscopic analysis; format: functional, cell-based
[4] = test system: SH-SY5Y; assay: Induction of oxidative stress in non-stimulated human SH-SY5Y cells assessed as reactive oxygen species level at 10 uM after 6 hrs by DHE dye based flow cytometry (reference value: 4.8%); format: cell-based
[5] = test system: SH-SY5Y; assay: Protection against H2O2-induced apoptosis in human SH-SY5Y cells assessed as late apoptotic cells at 1 uM preincubated for 6 hrs followed by H2O2 addition and measured after 24 hrs by Annexin V-FITC/propidium iodide staining based flow cytometry (reference value: 3.5%); format: functional
[6] = test system: SH-SY5Y; assay: Protection against H2O2-induced apoptosis in human SH-SY5Y cells assessed as viable cells at 10 uM preincubated for 6 hrs followed by H2O2 addition and measured after 24 hrs by Annexin V-FITC/propidium iodide staining based flow cytometry (reference value: 12.4%); format: functional; conditions: read-out: Activity
[7] = test system: SH-SY5Y; assay: Protection against H2O2-induced apoptosis in human SH-SY5Y cells assessed as late apoptotic cells at 10 uM preincubated for 6 hrs followed by H2O2 addition and measured after 24 hrs by Annexin V-FITC/propidium iodide staining based flow cytometry (reference value: 77.5%); format: functional
[8] = Induction of apoptosis in non-stimulated human SH-SY5Y cells assessed as viable cells at 10 uM measured after 6 hrs by Annexin V-FITC/propidium iodide staining based flow cytometry (reference value: 92.5%); format: cell-based; conditions: read-out: Activity
[9] = test system: SH-SY5Y; assay: Induction of apoptosis in non-stimulated human SH-SY5Y cells assessed as early apoptotic cells at 10 uM measured after 6 hrs by Annexin V-FITC/propidium iodide staining based flow cytometry (reference value: 4.5%); format: cell-based
[10] = test system: Mus musculus; assay: Induction of motor impairment in C57Bl/6 mouse at 10 mg/kg, ig treated for 10 days measured after 4 to 72 hrs for 3 mins by rota rod test; format: organism-based; conditions: in vivo, po
[11] = test system: Mus musculus; assay: Anti-parkinson's activity in MPTP-induced C57Bl/6 mouse model of Parkinson's disease assessed as decrease in ratio of Bax/Bcl2 expression in substantia nigra at 10 to 20 mg/kg, ig pretreated for 10 days followed by MPTP challenge measured 10 days post MPTP addition by Western blot analysis; format: functional, organism-based
Outline: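 Substantia nigra from MPTP mice. Bax, Bcl-2 and cleaved caspase-3 measured by western blot, with Bcl-2/Bax ratio by densitometry. Mean ± S.D., n = 6 mice/group.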

[12] = AUC (0 to infinity) in Sprague-Dawley rat at 25 mg/kg, po by LC-MS/MS analysis; format: ADME, organism-based; set-up: dose 25 mg/kg, time infinity, route oral; conditions: in vivo
Outline: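 Male Sprague–Dawley rats (n = 3) got a single oral dose of 25 mg/kg in 0.5% methylcellulose with 1% Tween 80. AUC0-∞ came from the plasma concentration–time profile, reported as mean ± SD.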

[13] = Tmax in Sprague-Dawley rat at 25 mg/kg, po by LC-MS/MS analysis; format: ADME, organism-based; conditions: in vivo
Outline: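 Male Sprague–Dawley rats (n = 3) dosed i.v. 5 mg/kg (5% DMSO, 2% F68, 93% saline) or p.o. 25 mg/kg (0.5% methylcellulose, 1% Tween 80). Orbital blood at 0.083–24 h (12 points). Plasma concentration–time profiles gave Cl, Vdss, AUC, T1/2, Tmax, Cmax, MRT and absolute F.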

[14] = Cmax in Sprague-Dawley rat at 25 mg/kg, po by LC-MS/MS analysis; format: ADME, organism-based; set-up: dose 25 mg/kg, route oral; conditions: in vivo
Outline: (§1)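 Male Sprague–Dawley rats dosed with 1 at 5 mg/kg i.v. (vehicle 5% DMSO, 2% F68, 93% saline) or 25 mg/kg p.o. (0.5% methylcellulose with 1% Tween 80). Orbital blood sampled at 0.083–24 h, 12 time points. Plasma PK parameters derived. Mean ± SD, n = 3.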

[15] = AUC (0 to infinity) in Sprague-Dawley rat at 5 mg/kg, iv by LC-MS/MS analysis; format: ADME, organism-based; set-up: dose 5 mg/kg, route intravenous, time infinity; conditions: in vivo
Outline: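 Single intravenous 5 mg/kg dose in 5% DMSO + 2% F68 + 93% saline to male Sprague–Dawley rats (n = 3). Orbital blood samples (100-200 μL) were taken at 12 points over 24 h (0.083 to 24 h). AUC0-∞ was derived from the plasma concentration–time curve and given as mean ± SD.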

[16] = MRT in Sprague-Dawley rat at 5 mg/kg, iv by LC-MS/MS analysis; format: ADME, organism-based; conditions: in vivo; outline: as §1
[17] = Activation of PI3K/Akt/mTOR signaling in human SH-SY5Y cells assessed as up regulation of HO-1 expression at 0.1 uM after 24 hrs by Western blot analysis relative to control; format: cell-based
Outline: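 HO-1 western blot in SH-SY5Y cells incubated 24 h with 1 at 0.1, 1 or 10 μM, without H₂O₂. Band densitometry expressed as % of control. Mean ± S.E.M. from three independent experiments.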

[18] = Activation of PI3K/Akt/mTOR signaling in human SH-SY5Y cells assessed as up regulation of H2O2-induced HO-1 expression at 10 uM preincubated for 6 hrs followed by H2O2 addition and after 24 hrs by Western blot analysis (reference value: 181.53 +/- 24.67%); format: cell-based
Outline: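 SH-SY5Y cells pretreated 6 h with 1 (1 or 10 μM), then exposed to 600 μM H₂O₂ for 24 h. HO-1 measured by western blot with densitometry and expressed as % of control. Mean ± S.E.M., three independent experiments.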

[19] = Activation of PI3K/Akt/mTOR signaling in human SH-SY5Y cells assessed as up regulation of H2O2-induced HO-1 expression at 10 uM preincubated for 6 hrs followed by H2O2 addition and after 24 hrs in presence of PI3K/Akt/mTOR inhibitor LY294002 by Western blot analysis; format: cell-based
Outline: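 SH-SY5Y cells preincubated 1 h with one inhibitor: SB203580 10 μM, LY294002 5 μM, U0126 10 μM, SP600125 5 μM or rapamycin 100 nM. Then 1 (10 μM) for 6 h, then 600 μM H₂O₂. HO-1 measured by western blot and densitometry. Mean ± S.E.M., three independent experiments.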

[20] = Activation of PI3K/Akt/mTOR signaling in human SH-SY5Y cells assessed as increase in mTOR phosphorylation after 5 to 360 mins by Western blot analysis; format: cell-based
Outline: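 SH-SY5Y cells, unstimulated, exposed to 1 for 5, 15, 30, 60, 120, 240 or 360 min. Phospho-AKT and phospho-mTOR measured by western blot, reported as p-AKT/t-AKT and p-mTOR/t-mTOR ratios after densitometry. Mean ± S.E.M. of three independent experiments.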

Compound: COC(=O)[C@H](Cc1ccccc1)NC(=O)/C=C/c1ccc(O)c(O)c1 [N-CAFFEOYL-PHENYLALANINE METHYL ESTER]
- viability at 10 µM [1]: 80.8 to 89%
- Activity [2]: Non-Toxic
- Activity [3]: Dose-dependent effect
- Activity [4]: 7.3%
- Activity [5]: 3.9%
- viability at 10 µM [6]: 89.8%
- Activity [7]: 4.3%
- viability at 6 h, 10 µM [8]: 94.8%
- Activity [9]: 1.4%
- Activity [10]: Non-Toxic
- Activity [11]: Active
- AUC [12]: 2495.56 ng·h/mL
- Tmax [13]: 2 h
- Cmax [14]: 808 ng/mL
- AUC(0-inf) [15]: 3270 ng·h/mL
- MRT [16]: 1.45 h
- Activity [17]: 111%
- Activity [18]: 325%
- Activity [19]: inactive
- Activity [20]: Active
